According to ChEMBL document CHEMBL1153756, “Synthesis and pharmacological evaluation of N-phenyl-acetamide sulfonamides designed as novel non-hepatotoxic analgesic candidates” (Eur J Med Chem, 2009):
Activity calls are given as the source filed them. No cut-off for these calls is given here.

What was measured:
Mus musculus [1] = test: Analgesic activity in Swiss mouse at 100 umol/kg, po after 30 mins by hot plate test; format: functional
Method in brief: (§1)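 Swiss mice (20–30 g) given 100 µmol/kg orally and placed on a hot plate at 55 ± 1 °C. Latency to fore- or hind-paw licking or jumping recorded 30, 60, 90 and 120 min after dosing. Baseline is the mean reaction time at 30 and 60 min before dosing. n = 6–8. ANOVA with Dunnett test vs control.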

Mus musculus [2] = test: Analgesic activity in Swiss mouse at 100 umol/kg, po after 60 mins by hot plate test; format: functional; method in brief: as §1
Mus musculus [3] = test: Analgesic activity in Swiss mouse at 100 umol/kg, po after 90 mins by hot plate test; format: functional; method in brief: as §1
Mus musculus [4] = test: Analgesic activity in Swiss mouse at 100 umol/kg, po after 120 mins by hot plate test; format: functional; method in brief: as §1
Mus musculus [5] = test: Antihyperalgesic activity in Swiss mouse assessed as inhibition of formalin-induced nociception at 100 umol/kg, po administered 40 mins before formalin challenge measured after 15 to 30 mins; format: functional, organism-based
Method in brief: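 Swiss mice given 100 µmol/kg p.o. (vehicle arabic gum) 40 min before 20 µL of 2% formalin in 0.9% saline s.c. into the right hind paw. Licking/biting time recorded 0–5 min (neurogenic phase) and 15–30 min (inflammatory phase). n = 6. Mean ± S.E.M. ANOVA with Dunnett test vs control.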

Mus musculus [6] = test: Hypothermic activity in Swiss mouse assessed as decrease in rectal body temperature at 100 umol/kg, po after 1 hr at room temperature; format: organism-based; conditions: in vivo
Method in brief: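 Swiss mice with normal rectal temperature (37.0–38.0 °C) were acclimatized 1 h at 25 °C room temperature, and baseline rectal temperature was taken. Animals were then dosed orally at 100 µmol/kg, and rectal temperature was re-measured 1 h later; change from baseline reported, n = 8, mean ± S.E.M., Dunnett versus control.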

Mus musculus [7] = test: Hepatotoxicity in Swiss mouse assessed as changes in morphology of liver parenchyma at 100 umol/kg, po for five days after 24 hrs of last dose; format: toxicity, organism-based; conditions: in vivo
Method in brief: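 Swiss mice given 100 µmol/kg p.o. daily for 5 days; controls received vehicle. After blood collection 24 h post last dose, animals were killed with CO₂; ten liver samples per animal (two each from left, right, left middle, right middle and caudate lobes) fixed in 10% neutral buffered formalin, H&E stained, examined at 100× and 400× for necrosis or degeneration.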

Mus musculus [8] = test: Analgesic activity in Swiss mouse assessed as inhibition of acetic acid-induced abdominal writhings at 100 umol/kg, po administered 60 mins before acetic acid challenge relative to control; parameters: scale not given: the % may be the effect or the level left
Mus musculus [9] = test: Analgesic activity in po dosed Swiss mouse assessed as inhibition of acetic acid-induced abdominal writhings administered 60 mins before acetic acid challenge measured for 25 mins; format: functional; conditions: Abdomen
Method in brief: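 Swiss mice (20–30 g). Oral dosing before i.p. 0.6% (v/v) acetic acid, 0.1 mL/10 g. Writhes (abdominal contraction, pelvic rotation, hind-limb extension) counted for 20 min starting 5 min after injection. Result expressed as % inhibition vs vehicle controls. Screening at 100 µmol/kg p.o.; dose-response at 100, 30, 10 and 3 µmol/kg with ID50 by linear regression. n = 8.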

Mus musculus [10] = test: Antihyperalgesic activity in Swiss mouse assessed as inhibition of formalin-induced nociception at 100 umol/kg, po administered 40 mins before formalin challenge measured after 0 to 5 mins; format: functional, organism-based
Mus musculus [11] = test: Hepatotoxicity in Swiss mouse assessed as increase in serum gamma-glutamyl transferase at 100 umol/kg, po for five days after 24 hrs of last dose; format: toxicity, organism-based; conditions: in vivo
Method in brief: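 Swiss mice received 100 µmol/kg p.o. daily for five days (n = 6; vehicle n = 5). 24 h after the last dose, blood was drawn under ethyl ether anaesthesia, and serum was separated at 3000 × g for 15 min and kept at 4 °C. gGT was assayed by a kinetic kit method, in U/L. ANOVA with Dunnett test.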

Mus musculus [12] = test: Analgesic activity in Swiss mouse at 15 umol/kg, ip after 30 mins by hot plate test; format: functional
Method in brief: (§2)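 Hot-plate reference arm in Swiss mice: morphine 15 µmol/kg i.p. Animals placed on a plate at 55 ± 1 °C. Paw-licking or jumping latency read 30, 60, 90 and 120 min after treatment. Baseline is the mean of readings at 30 and 60 min before treatment. n = 8.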

Mus musculus [13] = test: Analgesic activity in Swiss mouse at 15 umol/kg, ip after 60 mins by hot plate test; format: functional; method in brief: as §2
Mus musculus [14] = test: Analgesic activity in Swiss mouse at 15 umol/kg, ip after 90 mins by hot plate test; format: functional; method in brief: as §2
Mus musculus [15] = test: Analgesic activity in Swiss mouse at 15 umol/kg, ip after 120 mins by hot plate test; format: functional; method in brief: as §2

Row | SMILES | Activity (Mus musculus [1]) [%] | Activity (Mus musculus [2]) [%] | Activity (Mus musculus [3]) [%] | Activity (Mus musculus [4]) [%] | Activity (Mus musculus [5]) | Activity (Mus musculus [6]) [°C] | Activity (Mus musculus [7]) | Activity (Mus musculus [8]) [%] | Activity (Mus musculus [9]) | Activity (Mus musculus [10]) | Activity (Mus musculus [11]) | Activity (Mus musculus [12]) [%] | Activity (Mus musculus [13]) [%] | Activity (Mus musculus [14]) [%] | Activity (Mus musculus [15]) [%]
1 | CC(=O)Nc1ccc(O)cc1 [ACETAMINOPHEN] | 51.8 | 60.6 | 54.6 | 54.6 | inactive | -1.1 | Toxic | 34 |  |  |  |  |  |  | 
2 | CC(=O)Nc1ccc(S(=O)(=O)N2CCN(C)CC2)cc1 | 57.5 | 47.9 | 19.6 | 21.3 | inactive | -1.8 | Non-toxic | 75 | Dose-dependent effect | inactive | Non-toxic |  |  |  | 
3 | CC(=O)Nc1ccc(S(=O)(=O)N2CCNCC2)cc1 | 23.5 | 7.2 | 37.1 | 0 | inactive | 0.2 |  | 61.1 |  |  |  |  |  |  | 
4 | CC(=O)Nc1ccc(S(=O)(=O)N2CCCCC2)cc1 | 26.5 | 14.3 | 18.2 | 30.7 | Active | -0.8 |  | 29.6 |  |  |  |  |  |  | 
5 | CC(=O)Nc1ccc(S(=O)(=O)N2CCSCC2)cc1 | 25 | 28.6 | 48.3 | 65.1 | inactive | -0.7 |  | 44 |  | inactive |  |  |  |  | 
6 | CCN(CC)S(=O)(=O)c1ccc(NC(C)=O)cc1 | 2.4 | 0 | 0 | 0 | Active | -1.8 |  | 45.8 |  |  |  |  |  |  | 
7 | CCNS(=O)(=O)c1ccc(NC(C)=O)cc1 | 23 | 6 | 32.8 | 24.2 | inactive | 0.2 |  | 48.6 |  | inactive |  |  |  |  | 
8 | CC(=O)Nc1ccc(S(=O)(=O)N2CCOCC2)cc1 | 22 | 23.3 | 20.7 | 8 | inactive | -1.4 |  | 43.2 |  |  |  |  |  |  | 
9 | CN1CC[C@]23c4c5ccc(O)c4O[C@H]2[C@@H](O)C=C[C@H]3[C@H]1C5 [MORPHINE] |  |  |  |  |  |  |  |  |  |  |  | 78.9 | 74.7 | 57.8 | 32.1
